Values joined by “and” are separate entries in the source; they are usually repeats but may differ in a detail not shown here. Equal entries are not always repeated.

A word on the AC50: it is the concentration at which the activity in the assay is half-maximal.

Sequence of Scavenger receptor class B member 1 (Mus musculus) (Q61009 whole entry, looked up): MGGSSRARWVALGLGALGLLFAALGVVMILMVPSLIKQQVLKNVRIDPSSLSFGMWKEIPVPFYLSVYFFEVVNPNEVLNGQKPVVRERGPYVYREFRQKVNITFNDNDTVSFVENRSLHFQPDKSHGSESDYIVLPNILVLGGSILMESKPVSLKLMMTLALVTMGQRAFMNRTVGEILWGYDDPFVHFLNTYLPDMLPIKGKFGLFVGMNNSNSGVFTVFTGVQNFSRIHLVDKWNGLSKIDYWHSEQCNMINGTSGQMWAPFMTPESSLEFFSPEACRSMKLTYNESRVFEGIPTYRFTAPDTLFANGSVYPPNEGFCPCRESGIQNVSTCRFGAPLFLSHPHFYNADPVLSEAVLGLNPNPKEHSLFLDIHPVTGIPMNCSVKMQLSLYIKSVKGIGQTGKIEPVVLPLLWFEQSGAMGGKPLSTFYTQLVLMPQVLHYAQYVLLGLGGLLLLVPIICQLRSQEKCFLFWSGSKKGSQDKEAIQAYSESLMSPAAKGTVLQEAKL

In this test the target is Scavenger receptor class B member 1 (Mus musculus) (UniProt Q61009). Put plainly: inhibition of HDL lipid transfer via mSR-BI – ldlA[mSR-BI] CHO cells, powder samples, set 2, dose response (AID 588392). As to conditions: DiI-HDL uptake fluorescence, 3 h. In short, it runs like this:
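System: ldlA[mSR-BI] CHO cells, LDL receptor-deficient, overexpressing murine SR-BI; controls: DMSO as neutral control, BLT-1 (1 µM) as positive control; incubation: overnight plating, 3 h uptake at 37 °C; signal: cellular DiI fluorescence, excitation 550 nm, emission 595 nm, bottom read; probe or stimulus: DiI-labeled HDL, 10 µg/mL final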
On to `CCC(=O)N1CCc2cc(-c3csc(NC(=O)c4cccc(OC)n4)n3)ccc21`, for which the half-maximal activity concentration (AC50) is 528 nM.
For `CCC(=O)N1CCc2cc(-c3csc(NC(=O)c4ccc(F)c(OC)c4)n3)ccc21`, the concentration at half-maximal activity (AC50) was 38 nM.
Consider `CCC(=O)N1CCc2cc(-c3csc(NC(=O)c4ccco4)n3)ccc21`, for which the AC50 is 53.7 nM.
`CCC(=O)N1CCc2cc(-c3coc(N)n3)ccc21`: the concentration at half-maximal activity (AC50) is 20000 nM.
Then `COc1ccc(-c2cc(CC(=O)N(C3CCCCC3)C(C)C(=O)NC3CCCC3)no2)cc1OC` (centres undefined), with 15.4 nM; and `CC(C)C(=O)N1CCc2cc(-c3csc(NC(=O)c4ccco4)n3)ccc21`, with 238 nM.
For `COc1ccc(-c2nnn(CC(=O)N(C3CCCCC3)C(C)C(=O)NC3CCCC3)n2)cc1OC` (centres undefined), the half-maximal activity concentration (AC50) was 72.5 nM.
On to `O=C(CN(C(=O)Cn1nnc(-c2ccc3c(c2)OCO3)n1)C1CCCCC1)NC1CCCC1`, for which the AC50 was 12.6 nM.
Then `CCC(=O)N1CCc2cc(-c3csc(NC(=O)c4cc(OC)cc(OC)c4)n3)ccc21`, with 4.33 nM.
On to `O=C(Nc1nc(-c2ccc3c(c2)CCN3C(=O)C2CC2)cs1)c1ccco1`, for which the AC50 is 186 nM.
Take `COc1cccc(-c2nnn(CC(=O)N(C3CCCCC3)C(C)C(=O)NC3CCCC3)n2)c1` (centres undefined): the concentration at half-maximal activity (AC50) is 180 nM.
Next, `CCC(=O)N1CCc2cc(-c3csc(NC(=O)c4cccc(OC(F)(F)F)c4)n3)ccc21`: 40.8 nM; `CC(C(=O)NC1CCCC1)N(C(=O)Cn1nnc(-c2ccccc2F)n1)C1CCCCC1` (centres undefined): 617 nM.
Regarding `CCCCCCC1CCC/C1=N\NC(N)=S` (centres undefined), the AC50 is 7.1 nM.
Next, `Cc1ccc(-c2nnn(CC(=O)N(C3CCCCC3)C(C)C(=O)NC3CCCC3)n2)cc1` (centres undefined): 493 nM.
Next, `O=C(Nc1nc(-c2ccc3c(c2)CCN3)cs1)c1ccco1`: 44.7 nM; `CCC(=O)N1CCc2cc(-c3coc(NC(=O)c4ccco4)n3)ccc21`: 18900 nM; `CC(C(=O)NC1CCCC1)N(C(=O)Cn1nnc(-c2cccc(F)c2)n1)C1CCCCC1` (centres undefined): 379 nM.
Then `CCC(=O)N1CCc2cc(-c3cnc(NC(C)=O)[nH]3)ccc21`, with 1700 nM; and `CCC(=O)N1CCc2cc(-c3csc(NC(=O)c4cccc(OC)c4)n3)ccc21`, with 39.9 nM.
As to `CC(C(=O)NC1CCCC1)N(C(=O)Cn1nnc(-c2ccccc2Cl)n1)C1CCCCC1` (centres undefined), the AC50 is 3810 nM.
Next, `CCC(=O)N1CCc2cc(-c3cnc(NC(=O)c4ccco4)[nH]3)ccc21`: 10100 nM; `CC(C(=O)NC1CCCC1)N(C(=O)Cn1nnc(-c2ccc(F)cc2)n1)C1CCCCC1` (centres undefined): 125 nM.
Turning to `CS(=O)(=O)N1CCc2cc(-c3csc(NC(=O)c4ccco4)n3)ccc21`, the half-maximal activity concentration (AC50) was 386 nM.
Then `COc1ccc(-c2nnn(CC(=O)N(CC(=O)NC3CCCC3)C3CCCCC3)n2)cc1OC`, with 8.98 nM; and `CC(C(=O)NC1CCCC1)N(C(=O)Cn1nnc(-c2ccc(Cl)cc2)n1)C1CCCCC1` (centres undefined), with 275 nM; and `COC(=O)N1CCc2cc(-c3csc(NC(=O)c4ccco4)n3)ccc21`, with 6840 nM.
As for `CC(C(=O)NC1CCCC1)N(C(=O)Cn1nnc(-c2ccc3c(c2)OCO3)n1)C1CCCCC1` (centres undefined), the AC50 is 24.3 nM.
Then `C[C@@H]1CN([C@H](C)CO)C(=O)c2cc(NC(=O)Cc3cn(C)c4ccccc34)ccc2O[C@H]1CN(C)S(=O)(=O)c1ccc(Cl)cc1`, with 81 nM and 268 nM.

These data come from PubChem BioAssay AID588392 (Broad Institute, 2011).
